Measured values reported in publication PMC2921666 (Genes & cancer, 2010).

How the values were obtained:
[1] = molecular target: recombinant V617F mutant JAK2 (aa 532-1132) (Homo sapiens, UniProt O60674, V617F); assay: Radiometric kinase assay, recombinant V617F mutant JAK2; assay type: biochemical; conditions: read-out: IC50, kinase activity of mutant JAK2 (V617F); JAK2-V617F aa 532-1132, GST-Abltide substrate, 20 μM ATP
[2] = system: JAK2 phosphorylation in Ba/F3:JAK2V617F cells; assay: JAK2 phosphorylation in IL-3-stimulated Ba/F3:JAK2V617F cells; assay type: cell-based, mouse; conditions: 2 hours, with recombinant IL-3
Procedure, shortened: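 Mid-log-phase Ba/F3:JAK2V617F cells were treated 2 h with the test compound at the indicated concentrations, including 1 h with 5 ng/mL recombinant mouse IL-3. Washed cells were lysed in detergent buffer. 50 µg of clarified lysate was run on SDS-PAGE and immunoblotted with anti-phospho-JAK2 (Tyr1007/1008). Blots were stripped and reprobed for total JAK2.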

Ba/F3:JAK2V617F cells = assay: Growth inhibition, Ba/F3:JAK2V617F cells; assay type: cell-based, mouse; conditions: 72 hours
Procedure, shortened: (§1)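 Cells grown 72 h with varying concentrations of test compound. Media: Ba/F3:JAK2V617F in RPMI 1640 with 10% FBS plus 1% WEHI-3B conditioned medium (IL-3 source); 32D:p210T315I in IMDM with 10% FBS; K562 in RPMI 1640 with 10% FBS; HEL and SET-2 in RPMI 1640 with 20% and 10% heat-inactivated FBS. Viability by Trypan blue exclusion; GI50 from percent viable cells plotted against drug concentration.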

HEL cells = assay: Growth inhibition, HEL cells; assay type: cell-based, human; conditions: 72 hours
Procedure, shortened: as §1

SET2 cells = assay: Growth inhibition, SET-2 cells; assay type: cell-based, human; conditions: SET2 cells (hemizygous V617F), 72 hours
Procedure, shortened: as §1

[3] = system: STAT-5 phosphorylation in 32D:p210T315I cells; assay: STAT-5 phosphorylation in 32D:p210T315I cells; assay type: cell-based, murine; conditions: 2 hours
Procedure, shortened: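 Exponentially growing 32D:p210T315I cells, kept in IMDM with 10% FBS, were given the test compound at the indicated concentrations for 2 h. They were then PBS-washed and lysed in detergent buffer. 50 µg of clarified lysate underwent SDS-PAGE and Western blotting for phospho-STAT-5.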

K562 cells = assay: Growth inhibition, K562 cells; assay type: cell-based; conditions: Homo sapiens, K562, 72 h
Procedure, shortened: as §1

32D:p210T315I cells = assay: Growth inhibition, 32D:p210T315I cells; assay type: cell-based, murine; conditions: Mus musculus, 72 h
Procedure, shortened: as §1

Chain of recombinant V617F mutant JAK2 (aa 532-1132) (O60674 532-1132 V617F): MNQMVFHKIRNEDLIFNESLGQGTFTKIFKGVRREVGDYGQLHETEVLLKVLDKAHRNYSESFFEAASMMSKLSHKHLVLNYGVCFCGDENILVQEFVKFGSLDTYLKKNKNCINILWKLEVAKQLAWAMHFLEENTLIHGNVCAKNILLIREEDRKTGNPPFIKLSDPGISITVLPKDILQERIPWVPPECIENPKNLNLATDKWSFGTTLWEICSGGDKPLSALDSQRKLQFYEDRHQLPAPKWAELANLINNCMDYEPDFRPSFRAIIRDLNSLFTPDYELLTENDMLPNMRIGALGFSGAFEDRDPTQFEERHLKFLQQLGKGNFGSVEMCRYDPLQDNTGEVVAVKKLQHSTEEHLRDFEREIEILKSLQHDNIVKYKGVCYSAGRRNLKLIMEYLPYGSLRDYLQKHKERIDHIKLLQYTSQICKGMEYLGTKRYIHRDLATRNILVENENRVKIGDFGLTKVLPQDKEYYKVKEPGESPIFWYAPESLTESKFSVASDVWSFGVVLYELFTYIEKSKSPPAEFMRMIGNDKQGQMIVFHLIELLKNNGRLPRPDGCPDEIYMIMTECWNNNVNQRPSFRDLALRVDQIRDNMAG

GI50 (K562 cells)	Structure (SMILES)	IC50 [1]	inhibition of JAK2 phosphorylation in cells [2]	GI50 (Ba/F3:JAK2V617F cells)	GI50 (HEL cells)	GI50 (SET2 cells)	inhibition of STAT-5 phosphorylation [3]	GI50 (32D:p210T315I cells)
–	N#C/C(=C/c1ccc(O)c(O)c1)C(=O)NCc1ccccc1 [AG490]	33.1 µM	did not inhibit JAK2 phosphorylation	1 µM	> 20 µM	> 20 µM	–	–
0.1 to 0.2 µM	Cc1ccc(NC(=O)c2ccc(CN3CCN(C)CC3)cc2)cc1Nc1nccc(-c2cccnc2)n1 [imatinib]	–	–	–	–	–	failed to do so	20 to 30 µM
